Reference: ChEMBL document CHEMBL1122150, “Synthesis and biological activity of benzothiazolo- and benzoxazolo[3,2-a]quinolinium salts” (1982)

What was measured:
HeLa = experiment: The cytotoxic activity was determined against HeLa cell line; format: functional, Mus musculus; conditions: Homo sapiens, read-out: ED50 (the source's name)
Outline: (§1)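 KB or HeLa monolayers were grown in Eagle's MEM with 10% fetal calf serum and subcultured every 6–7 days. Drugs were suspended in sterile 0.5% carboxymethylcellulose. 6-Mercaptopurine at 1 μM was the positive control in every run. Cytotoxic concentration is expressed in μg/mL.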

Mus musculus [1] = experiment: No of survivors was determined for Ehrlich Ascites tumor after intraperitoneal administration at a dose of 100 mg/kg in mice; 6/6; format: functional
Mus musculus [2] = experiment: Percentage of treated /control was determined against P-388 ascitic leukemia in mice, at a dose of 100 mg/kg; format: functional
Outline: (§2)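 Female BDF1 mice bearing P-388 ascitic leukemia, run per standard NCI protocol. Single ip dose on day 1, suspended in 0.9% NaCl with 0.10% Tween 80 and serially diluted in saline. T/C% = median survival time of treated mice / median survival of controls × 100. 5-Fluorouracil at 200 mg/kg as positive control. Groups of 6; mean of three tests.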

Mus musculus [3] = experiment: Antitumor activity against Ehrlich Ascites tumor after intraperitoneal administration at a dose of 400 mg/kg in mice; 0/6; format: functional
Mus musculus [4] = experiment: Percentage of treated /control was determined for Ehrlich Ascites tumor after intraperitoneal administration at a dose of 200 mg/kg in mice; format: functional
Outline: (§3)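 Female Albino Swiss mice, five to six weight-matched per group, implanted ip with 1×10^6 viable Ehrlich ascites cells (Trypan blue count). Single ip dose 24 h after implantation (day 1), suspended in 0.9% NaCl with 0.10% Tween 80 and serially diluted in saline. T/C% read at day 12. Survival followed 60 days. Mean of three tests (two at 90 and 100 mg/kg).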

Mus musculus [5] = experiment: Antitumor activity against Ehrlich Ascites tumor after intraperitoneal administration at a dose of 90 mg/kg in mice; 3/5; format: functional
Mus musculus [6] = experiment: Long term survivors/no of treated mice was determined for Ehrlich Ascites tumor after intraperitoneal administration at a dose of 150 mg/kg in mice; 15/18
Mus musculus [7] = experiment: Percentage of treated /control was determined for Ehrlich Ascites tumor after intraperitoneal administration at a dose of 90 mg/kg in mice; format: functional; outline: as §3
Mus musculus [8] = experiment: Long term survivors/no of treated mice was determined for Ehrlich Ascites tumor after intraperitoneal administration at a dose of 100 mg/kg in mice; 12/12; format: functional
Mus musculus [9] = experiment: Long term survivors/no of treated mice was determined for Ehrlich Ascites tumor after intraperitoneal administration at a dose of 90 mg/kg in mice; 5/10; format: functional
Mus musculus [10] = experiment: No of survivors was determined for P-388 ascitic leukemia in mice, at a dose of 100 mg/kg; 6/6; format: functional
Mus musculus [11] = experiment: Antitumor activity against Ehrlich Ascites tumor after intraperitoneal administration at a dose of 250 mg/kg in mice; 6/6; format: functional
Mus musculus [12] = experiment: Number of toxic death/ no of treated mice was determined for Ehrlich Ascites tumor after intraperitoneal administration at a dose of 400 mg/kg in mice; 6/6; format: functional
KB = experiment: The cytotoxic activity was determined against KB cell line.; format: functional, Mus musculus; conditions: Homo sapiens, read-out: ED50 (the source's name); outline: as §1
Mus musculus [13] = experiment: Antitumor activity against Ehrlich Ascites tumor after intraperitoneal administration at a dose of 150 mg/kg in mice; 6/6; format: functional
Mus musculus [14] = experiment: Antitumor activity against P-388 ascitic leukemia in mice, at a dose of 200 mg/kg; 6/6; format: functional
Mus musculus [15] = experiment: Percentage of treated /control was determined for Ehrlich Ascites tumor after intraperitoneal administration at a dose of 150 mg/kg in mice; format: functional; outline: as §3
Mus musculus [16] = experiment: Percentage of treated /control was determined against P-388 ascitic leukemia in […] mice, at a dose of 200 mg/kg; format: functional; outline: as §2
Mus musculus [17] = experiment: Long term survivors/no of treated mice was determined for Ehrlich Ascites tumor after intraperitoneal administration at a dose of 200 mg/kg in mice; 18/18
Mus musculus [18] = experiment: Antitumor activity against Ehrlich Ascites tumor after intraperitoneal administration at a dose of 200 mg/kg in mice; 6/6; format: functional
Mus musculus [19] = experiment: Percentage of treated /control was determined for Ehrlich Ascites tumor after intraperitoneal administration at a dose of 250 mg/kg in mice; format: functional; outline: as §3
Mus musculus [20] = experiment: Antitumor activity against P-388 ascitic leukemia in mice, at a dose of 400 mg/kg; 0/6; format: functional
Mus musculus [21] = experiment: Long term survivors/no of treated mice was determined for Ehrlich Ascites tumor after intraperitoneal administration at a dose of 250 mg/kg in mice; 15/18
Mus musculus [22] = experiment: Percentage of treated /control was determined for Ehrlich Ascites tumor after intraperitoneal administration at a dose of 100 mg/kg in mice; format: functional; outline: as §3
Mus musculus [23] = experiment: Number of toxic death/ no of treated was determined for P-388 ascitic leukemia in mice, at a dose of 400 mg/kg; 6/6; format: functional
P388 [24] = experiment: Percentage of treated /control was determined against P-388 leukemia in […] mice, at a dose of 100 mg/kg; format: functional, Mus musculus; outline: as §2
P388 [25] = experiment: Percentage of treated /control was determined against P-388 leukemia in […] mice, at a dose of 320 mg/kg; format: functional, Mus musculus

## O=[N+]([O-])c1ccc2c(ccc3sc4ccccc4[n+]32)c1.[O-][Cl+3]([O-])([O-])[O-]
HeLa
  EC50: 0.9 µg/mL
Mus musculus [1]
  Survival: 6
Mus musculus [2]
  T/C: 153%
Mus musculus [3]
  Survival: 0
Mus musculus [4]
  T/C: -6.2%
Mus musculus [5]
  Survival: 3
Mus musculus [6]
  LTS: 15
Mus musculus [7]
  T/C: 57.3%
Mus musculus [8]
  LTS: 12
Mus musculus [9]
  LTS: 5
Mus musculus [10]
  Survival: 6
Mus musculus [11]
  Survival: 6
Mus musculus [12]
  Toxicity: 6
KB
  EC50: 0.6 µg/mL
Mus musculus [13]
  Survival: 6
Mus musculus [14]
  Survival: 6
Mus musculus [15]
  T/C: -0.4%
Mus musculus [16]
  T/C: 218%
Mus musculus [17]
  LTS: 18
Mus musculus [18]
  Survival: 6
Mus musculus [19]
  T/C: -2.5%
Mus musculus [20]
  Survival: 0
Mus musculus [21]
  LTS: 15
Mus musculus [22]
  T/C: 35.8%
Mus musculus [23]
  Toxicity: 6

## O=[N+]([O-])c1ccc2c(ccc3oc4ccccc4[n+]32)c1.[O-][Cl+3]([O-])([O-])[O-]
HeLa
  EC50: 15 µg/mL
KB
  EC50: 12 µg/mL

## COc1cc2c[n+](C)c3c4cc5c(cc4ccc3c2cc1OC)OCO5.[Cl-] [NITIDINE CHLORIDE]
P388 [24]
  T/C: 129%

## COc1cc2c(ccc3c4cc(OC)c(OC)cc4c[n+](C)c23)cc1O.[Cl-] [FAGARONINE]
KB
  EC50: 0.7 µg/mL
P388 [25]
  T/C: 290%
